PLCg1 inh = PLC-gamma1 (human) inhibition, primary screen | inhibition, % at 12.2 µM | hit rate 0.84% among 370,000 | P19174 | purified PLC-gamma1, fluorogenic substrate, fluorescence | AID 720700; in the data active = inhibition above about 9.5%
proCasp3 act = activators of human procaspase-3 | activation, % at 8.5 µM | P42574 | recombinant procaspase-3 D3A, Ac-DEVD-pNA absorbance 405 nm | hit rate 0.11% among 330,000;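 active = activation above the mean of all tested compounds plus 3 SD, cut at about 21% in these data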;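 note: 0% = DMSO alone and 100% = DMSO wells spiked with extra 5 µM PC-3 D3A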
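Test system: Procaspase-3 D3A mutant, all three cleavage aspartates alanine | Dosing: Single dose, 8.5 µM nominal compound, 0.8% DMSO | Schedule: 1 h preincubation, 2 h reaction | Technique: 405 nm absorbance of p-nitroaniline, reads at 0 and 120 min | Repeats: One well per compound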
proCasp7 act = activates human procaspase-7, counter-screen for procaspase-3 activators; hit rate 0.093% among 330,000; P55210; recombinant procaspase-7, Ac-DEVD-pNA absorbance 405 nm; D23A/D198A/D206A triple mutant, cannot self-cleave; scale: DMSO 0, 5 µM enzyme 100; activation, % at 8.5 µM;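 active = percent activation above the screen-wide mean plus 3 SD, cut at about 25% in these data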
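Detection: p-Nitroaniline absorbance at 405 nm, read at 0 and 120 min; system: Uncleavable procaspase-7 mutant enzyme; evaluation: % activation from two-timepoint absorbance difference, scaled to controls; times: 1 h enzyme–compound preincubation and 2 h substrate reaction, both 25 °C; buffer or medium: Zinc-free HEPES pH 7.4 with 300 mM NaCl, 0.01% Triton X-100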
Arrestin-AP2 inh = human beta-arrestin and AP2 interaction inhibition; FITC-arrestin peptide / GST-AP2 beads, flow cytometry; AP2 beta2 appendage carries R879A mutation; inhibition, % at 10 µM; hit rate 0.31% among 340,000; AID 504490;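 active = inhibition above a set limit, near 3 SD of compounds lacking own fluorescence, cut at about 54% in these data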;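 note: plate controls were DMSO wells for no effect and 5 µM unlabelled arrestin peptide for full effect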
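Measured by: flow cytometry, FL1 (488/535 nm); Material: AP2 appendage R879A on GSH beads; Evaluation: percent response; Timing: pre-incubation 12 min, peptide binding 1 h, room temperature; Also added: 50 nM FITC-arrestin peptide; Medium: PBS with 0.05% Tween 20 and 0.1% BSA.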
PLC-beta3 inh = inhibitors of human phospholipase C beta3 | Purified PLC-beta3, fluorogenic substrate, fluorescence | inhibition, % at 12.2 µM | hit rate 0.18% among 370,000; in the data active = inhibition above about 11%;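 note: 0% = median of compound wells on plate and 100% = full blocker control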
Target sequence (Q01970 whole entry, looked up): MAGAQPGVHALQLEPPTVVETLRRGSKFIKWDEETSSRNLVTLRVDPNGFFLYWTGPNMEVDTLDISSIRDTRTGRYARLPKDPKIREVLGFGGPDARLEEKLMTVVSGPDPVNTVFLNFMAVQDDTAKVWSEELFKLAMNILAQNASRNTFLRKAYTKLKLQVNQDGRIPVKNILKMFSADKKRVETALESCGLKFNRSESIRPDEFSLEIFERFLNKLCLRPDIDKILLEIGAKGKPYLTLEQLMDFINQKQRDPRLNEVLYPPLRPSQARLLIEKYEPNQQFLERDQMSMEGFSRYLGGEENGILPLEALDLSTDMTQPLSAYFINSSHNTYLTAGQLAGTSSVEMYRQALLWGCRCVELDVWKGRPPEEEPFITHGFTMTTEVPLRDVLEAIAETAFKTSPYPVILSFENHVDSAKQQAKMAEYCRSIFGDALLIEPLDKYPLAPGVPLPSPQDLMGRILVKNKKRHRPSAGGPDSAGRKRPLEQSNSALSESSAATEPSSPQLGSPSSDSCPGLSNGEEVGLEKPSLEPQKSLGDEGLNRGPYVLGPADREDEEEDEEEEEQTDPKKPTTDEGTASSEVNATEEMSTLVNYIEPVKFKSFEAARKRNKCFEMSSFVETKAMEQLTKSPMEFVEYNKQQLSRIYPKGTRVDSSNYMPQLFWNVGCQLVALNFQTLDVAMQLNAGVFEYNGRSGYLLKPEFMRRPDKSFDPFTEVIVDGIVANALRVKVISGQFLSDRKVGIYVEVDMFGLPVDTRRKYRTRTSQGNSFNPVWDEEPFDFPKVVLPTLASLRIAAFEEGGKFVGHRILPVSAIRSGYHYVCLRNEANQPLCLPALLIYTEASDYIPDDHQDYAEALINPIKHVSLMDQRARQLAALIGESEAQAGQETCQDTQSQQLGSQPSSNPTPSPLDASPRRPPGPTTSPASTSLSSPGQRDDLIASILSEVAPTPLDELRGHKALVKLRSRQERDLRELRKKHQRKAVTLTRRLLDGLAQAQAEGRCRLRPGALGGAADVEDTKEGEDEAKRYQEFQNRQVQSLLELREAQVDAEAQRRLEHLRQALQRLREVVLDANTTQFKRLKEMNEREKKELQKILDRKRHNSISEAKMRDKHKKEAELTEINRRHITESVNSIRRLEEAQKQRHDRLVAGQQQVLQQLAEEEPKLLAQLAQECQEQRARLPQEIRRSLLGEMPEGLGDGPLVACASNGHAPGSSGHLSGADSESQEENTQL
HGIII-sPLA2 inh = Inhibits HGIII-sPLA2 liposome hydrolysis, primary screen | Q9NZ20 | AID 743126 | hit rate 0.56% among 370,000 | inhibition, % at 12.2 µM | QFRET BODIPY PC-A2 liposome hydrolysis, fluorescence;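 active = inhibition above mean plus 3 SD of compounds lying within the high and low control bounds, cut at about 19% in these data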;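 note: 0% = median of test compound wells and 100% = no enzyme DMSO wells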
hGIII sPLA2 conf = human GIII-sPLA2 inhibition, confirmation; inhibition, % at 12.2 µM; shares compounds with HGIII-sPLA2 inh; recombinant hGIII-sPLA2, BODIPY PC-A2 QFRET fluorescence; hit rate 34% among 2,000;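 active = mean inhibition across triplicates above the hit cutoff set in the earlier primary screen, cut at about 19% in these data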;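 note: 0% = enzyme with DMSO and 100% = DMSO wells lacking enzyme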
BODIPY interf = optically interferes with 535nm fluorescence in sPLA2 counter-screen; shares compounds with HGIII-sPLA2 inh; hit rate 8.5% among 2,000; AID 743282; inhibition, % at 12.2 µM; BODIPY FL product fluorescence interference, QFRET;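 active = average inhibition above the solvent-only control mean plus 3 SD, cut at about 6% in these data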;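 note: 0% = DMSO with substrate plus product and 100% = DMSO with substrate alone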
535nm interf DR = 535nm optical interference dose response, HGIII-sPLA2 counter-screen | BODIPY FL product fluorescence interference, cell-free | AID 743455 | shares compounds with HGIII-sPLA2 inh | 240 tested, under 10 active | IC50, µM;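 active = IC50 at or below 10 µM; inactive = IC50 above 10 µM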
The depositor's hits bear a star; i = inactive; . = no result shown. The list is not random: actives were taken first. Their share in the collection is about 1.9%.

SMILES	PLCg1 inh	proCasp3 act	proCasp7 act	Arrestin-AP2 inh	PLC-beta3 inh	HGIII-sPLA2 inh	hGIII sPLA2 conf	BODIPY interf	others
CC1CC(O)(CC(O)(c2ccccc2)c2ccccc2)C(C)CN1C (stereo not given)	6	5	2	-14	-5	19*	-13	-16
CC(C)N1CCc2c(sc(NC(=O)C(F)(F)F)c2-c2nc3ccccc3s2)C1	i	.	.	.	i	-11	.	.
C[C@H](CO)N1C[C@H](C)[C@@H](CN(C)S(=O)(=O)c2ccccc2)Oc2ccc(NC(=O)NC3CCCCC3)cc2C1=O	2	1	10	11	5	-8	.	.
COc1ccc2c(-c3ccccc3)cc(SCC(N)=O)nc2c1	-4	-1	6	3	-9	20*	4	-17
COC(=O)c1cc2c(c3c4cc(F)ccc4n(S(=O)(=O)c4ccccc4)c13)C(=O)N(Cc1ccc(N(C)C)cc1)C2	-8	.	.	.	-6	6	.	.
O=C(CCNC(=O)c1ccc([N+](=O)[O-])cc1)Nc1ccc(F)cc1	0	-2	-2	-2	-5	-2	.	.
CCc1c2c3n4c1CCC[C@@H]4C[C@@H]3O[Si](C(C)C)(C(C)C)OC(C)C2=O (stereo not given in full)	-17	.	.	.	-20	5	.	.
COc1cc2c(cc1NC(=O)COc1ccc3ccccc3c1)oc1ccccc12	1	-2	-9	-2	5	4	.	.
COc1ccccc1C(=O)NNC(=S)NC(=O)c1ccco1	5	1	1	-1	8	12	.	.
COc1ccc(NC(=O)CCCN2C(=O)/C(=C\c3ccco3)SC2=S)cc1	-1	3	-27	15	-2	-10	.	.
COc1ccc2c(c1)CCC/C2=N\NC(=O)c1ccoc1C	-1	-8	10	7	-5	21*	12	-5
O=C(Nc1ccc(C(O)(C(F)(F)F)C(F)(F)F)cc1)c1ccc(Cl)cc1	2	.	.	.	-1	-13	.	.
CC(C)N1CCC(N2CCN(C/C=C/c3ccc(F)cc3)CC2CCO)CC1 (stereo not given)	-1	1	-4	4	0	20*	1	-9
FC(F)(F)c1cccc(Cn2ccc3ccc(-c4ccc5ccn(Cc6cccc(C(F)(F)F)c6)c5c4)cc32)c1	-39	.	.	.	-51	0	.	.
O=C(/C=C/c1cccs1)NNC(=O)c1ccccc1	3	-6	-8	-9	-7	20*	-1	-5
CC1CC(C)(C)NC(=S)N1CC(=O)NCc1ccccc1Cl (stereo not given)	0	-13	-3	-1	-4	30*	9	1
COc1cc2c(cc1NC(=O)CSc1ccccn1)oc1ccccc12	-3	-9	4	18	2	-2	.	.
CCOC(=O)/C(=N\Nc1cccc(Cl)c1)Sc1nnc(-c2ccc(OC)cc2)n1C	3	-9	0	-3	2	22*	17	-5
S=C(Nc1ccccc1)N1CCCCC1	3	-3	0	9	2	0	.	.
CCCCOc1ccc(CSc2nnc(C)n2N)cc1[N+](=O)[O-]	0	-4	5	1	-2	7	.	.
O=[N+]([O-])c1ccc(C2=NN(CCO)C(=Nc3ccc(OC(F)(F)F)cc3)SC2)cc1	0	-10	-3	-3	-2	20*	-1	-12
CCOC(=O)C(=O)Nc1ccc([N+](=O)[O-])cc1OC	4	-4	4	-5	2	23*	-1	-1
CCOC(=O)c1sc(=S)n(-c2ccccc2)c1N	-1	6	-1	-5	-2	7	.	.
Cc1ccc(NC(=O)NNC(=O)c2cc3ccccc3cc2O)cc1C	-104	2	1	-1	-152	28*	26*	3
Cc1ccccc1NC(=O)Nc1nc(C(N)c2ccccc2)cs1 (stereo not given)	1	.	.	.	-1	22*	1	-3
SMILES	PLCg1 inh	proCasp3 act	proCasp7 act	Arrestin-AP2 inh	PLC-beta3 inh	HGIII-sPLA2 inh	hGIII sPLA2 conf	BODIPY interf	others
COC(=O)[C@@]12CCCCC=C1N(CCc1ccc(Cl)cc1)C(=O)[C@H]2CC(=O)NCCC(C)C	-11	.	.	.	0	-6	.	.
COc1ccc(C(=O)NNC(=S)NC(=O)c2ccco2)cc1	8	-8	-17	10	4	20*	24*	0
CCOC(=O)[C@]12CCCC=C1N(Cc1ccccc1)C(=O)[C@H](CC(=O)N1CCC(c3ccccc3)CC1)C2	4	.	.	.	0	2	.	.
Cc1ccc(S(=O)(=O)CNC(=S)c2ccc3ccccc3c2)cc1	-3	-11	-25	7	1	20*	24*	0
COCC(=O)N1CCN(C(=O)C(=O)c2cccc(C(F)(F)F)c2)CC1	6	.	.	.	2	23*	1	-2
CCC(=O)N1CCc2cc(Br)c(S(=O)(=O)NCCCN(C)Cc3ccccc3)cc21	-1	.	.	.	0	1	.	.
O=S(=O)(NC1CC1)c1ccc(S(=O)(=O)N2CCN3CCCC3C2)cc1 (stereo not given)	2	-1	-3	-5	0	3	.	.
O=[N+]([O-])c1ccc(N2N=C(c3ccccc3)CC2c2ccccc2O)cc1 (stereo not given)	-201	.	.	33	-290	-39	.	.
COc1ccc2c(c1)N=CN1CCc3c([nH]c4ccccc34)C3=NCC[C@@]321	1	.	.	.	0	5	.	.
CCC1(CC)Cc2ccccc2C(CC(=O)N2CCOCC2)=N1	8	1	0	9	5	20*	19	-10
Cc1cc(C(=O)Nc2nc(-c3ccccn3)cs2)ccc1[N+](=O)[O-]	-2	10	-1	-3	2	26*	28*	-2	535nm interf DR=>122
COC(=O)c1ccc(CSc2nnc(N)s2)cc1	0	1	1	5	-1	0	.	.
Cc1ccc(C)c(NC(=S)N2C3CCCC2CC(NC(=O)C2CC2)C3)c1 (stereo not given)	3	4	8	-4	-1	21*	2	-1
Oc1cccc(/C=N/NC(=S)Nc2cccnc2)c1O	-22	-21	-13	14	-37	34*	21*	2
Cc1csc(NC(=S)NC(=O)c2ccccc2)n1	6	5	4	0	1	21*	32*	1	535nm interf DR=>122
COc1ccc(-c2nnc(SCC(=O)Nc3ccc(Cl)cc3)n2C)cc1	1	1	8	-8	0	3	.	.
COc1ccc(-n2c(C)cc(C)c(C(C)=O)c2=S)cc1	3	12	1	-3	2	20*	4	-6

Source: PubChem (several laboratories)
